Assay results collected from several papers.
Protocols differ between the studies behind these lines.
Target: MAP kinase-interacting serine/threonine-protein kinase 1 (MKNK1, Homo sapiens, UniProt Q9BUB5)

SMILES | effect on | method | concentration | remaining binding [%]
CC(C)(C)c1ccc(-c2nc(CBr)nn2-c2cccc(O)c2)cc1 | cell-free assay | competition with immobilised ligand | 10 µM | 57
O=C(c1ccc(Nc2ncc(Cl)c(-c3ccc(Cl)s3)n2)cc1)N1CCC(N2CCCC2)CC1 | binding | competition with immobilised ligand | 1 µM | 45
CN(CCCC(F)(F)F)c1nccc(-c2cnn3ncccc23)n1 | binding | – | 1 µM | 100
C[C@@H]1CN(c2cc(-c3n[nH]c4ccc(OC5(C)CC5)cc34)ncn2)C[C@H](C)O1 | cell-free assay | competition with immobilised ligand | 0.1 µM | 67
CN(C)c1nccc(-c2cnc3ncccn23)n1 | binding | – | 1 µM | 67
COc1cnc(Nc2cccc(S(N)(=O)=O)c2)nc1N1CCN(c2ccccc2)CC1 | binding | competition with immobilised ligand | 1 µM | 83
Nc1ncc2c(n1)-c1c([nH]c3ccc(C#CC4CC4)cc13)CCCC2 | binding | competition with immobilised ligand | 1 µM | 86
Cc1cc(C)c(-n2ccn3nc(-c4cccnc4)cc23)cc1NC(=O)c1cc(C#N)cc(S(F)(F)(F)(F)F)c1 | cell-free assay | competition with immobilised ligand | 0.1 µM | 83.8
C[C@@H]1CN(c2ccc3ncc(-c4ccc5[nH]nc(C6CC6)c5c4)n3n2)C[C@H](C)O1 | binding | competition with immobilised ligand | 50 nM | 92
O=C(Nc1c[nH]nc1C(=O)NC1CCNCC1)c1cc(F)cc(F)c1 | binding | competition with immobilised ligand | 1 µM | 100
CSc1cccnc1N1CCN(Cc2nc3ccccc3[nH]2)CC1 | cell-free assay | competition with immobilised ligand | 1 µM | 98
CN(c1nccc(-c2cnn3ncccc23)n1)C1CC1 | binding | – | 1 µM | 98
COc1cc(-c2cn(C3CCc4c(F)cccc4N(CC(F)(F)F)C3=O)nn2)ccc1-n1cnc(C)c1 (stereo not shown) | cell-free assay | competition with immobilised ligand | 1 µM | 87
CC1CCCN1c1nccc(-c2cnn3ncccc23)n1 (stereo not shown) | binding | – | 1 µM | 89
Cc1nc(Cc2cccc(C(F)(F)F)c2)sc1-c1ccc(C(N)=O)nc1 | cell-free assay | competition with immobilised ligand | 1 µM | 100
O=C(NCCCN1CCOCC1)c1ccc(Nc2nccc(-c3cc4ccccc4s3)n2)cc1 | binding | competition with immobilised ligand | 1 µM | 43
CS(=O)(=O)c1cc(C2(NC(=O)c3cncc4c3cnn4-c3ccc(F)cc3)CC2)ccn1 | cell-free assay | competition with immobilised ligand | 1 µM | 47
COc1cnc(Nc2cccc(S(N)(=O)=O)c2)nc1N1CCN(c2ccccc2)C(=O)C1 | binding | competition with immobilised ligand | 1 µM | 98
CO[C@@H](C)c1c(Nc2ccc([C@H](N(C)C(=O)C3CCS(=O)(=O)CC3)C(F)(F)F)cc2)cnc2cc(Cl)nn12 | cell-free assay | competition with immobilised ligand | 1 µM | 100
N[C@@H]1CCN(c2nccc(-c3cnn4ncccc34)n2)C1 | binding | – | 1 µM | 68
O=C(c1ccc(Nc2ncc(Cl)c(-c3cc4ccccc4s3)n2)cc1)N1CCC(N2CCCC2)CC1 | binding | competition with immobilised ligand | 1 µM | 24
COc1ccnn2ncc(-c3ccnc(N(C)C)n3)c12 | binding | – | 1 µM | 95
CC(=O)C1=C(C)N(c2cccc(C(F)(F)F)c2)C(=O)N[C@@H]1c1ccc(C#N)nc1 | cell-free assay | competition with immobilised ligand | 1 µM | 100
C[C@@H]1CCN(c2nccc(-c3cnn4ncccc34)n2)C1 | binding | – | 1 µM | 74
COc1ncc2cc3ccccc3nc2c1C#N | cell-free assay | competition with immobilised ligand | 5 µM | 96
